Only some compounds are listed: those with a hit (about 2.4% of all), similar ones and a draw of the others.
MT stabilizer: stabilizes microtubules in HeLa cells; HeLa tubulin immunostaining HCS, 24 h; share of cells brighter than vehicle mean+2SD; % tubulin-high responders, % at 10 µM; 0.83% of 200,000 active;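 active = plate Z-score above 3 for both tubulin-high and condensed-nucleus cell shares, with cell loss under 80%, at 10 µM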;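 also: anti alpha tubulin signal scored within the nucleus-defined area of each cell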
b-catenin transl: beta-catenin nuclear translocation modulation; HeLa beta-catenin nuclear translocation, immunofluorescence imaging; nuclear translocation activity, % at 5 µM; 0.3% of 190,000 active; AID 1665;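 active = nuclear translocation activity above 50% at 5 µM, with a well cell count of 50 or more; inconclusive = wells under 50 cells across six images, flagged as toxic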;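 also: per-cell ratio of nuclear to cytoplasmic median beta-catenin stain intensity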
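Read-out: Nuclear/cytoplasmic beta-catenin signal ratio, % activation | Assay system: Human HeLa cell line | Times: 24 h compound exposure at 37°C, 5% CO2 | Signal: Fluorescence imaging of beta-catenin antibody stain plus DAPI | Dosing: 5 µM primary, 0.02–20 µM confirmation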
INS promoter inh: TRM-6 insulin promoter activity inhibition. 0.9% of 130,000 active. TRM-6 cells, insulin promoter-eGFP reporter, imaging; reporter expression induced with tamoxifen. inhibition, % at 2 µM;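 active = inhibition above the mean plus 3 SD, with well images judged a real hit on visual review, cut at about 60% in these data, passing the limit was not always enough; inconclusive = inhibition over the cutoff but images rejected on review; inactive = inhibition not above the cutoff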
ROMK primary: human ROMK K+ channel modulation, primary screen. 2% of 130,000 active. B-score at 10 µM. AID 1918. Tet-inducible ROMK, thallium flux fluorescence; actives lie on both sides. P48048;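 active = signal ratio slope over the read window, or its plate-corrected B-score, at least 3 SD from the plate mean, either direction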;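 also: B-score of the F/F0 ratio slope over 7 to 12 s after thallium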
Target sequence (P48048 whole entry, looked up): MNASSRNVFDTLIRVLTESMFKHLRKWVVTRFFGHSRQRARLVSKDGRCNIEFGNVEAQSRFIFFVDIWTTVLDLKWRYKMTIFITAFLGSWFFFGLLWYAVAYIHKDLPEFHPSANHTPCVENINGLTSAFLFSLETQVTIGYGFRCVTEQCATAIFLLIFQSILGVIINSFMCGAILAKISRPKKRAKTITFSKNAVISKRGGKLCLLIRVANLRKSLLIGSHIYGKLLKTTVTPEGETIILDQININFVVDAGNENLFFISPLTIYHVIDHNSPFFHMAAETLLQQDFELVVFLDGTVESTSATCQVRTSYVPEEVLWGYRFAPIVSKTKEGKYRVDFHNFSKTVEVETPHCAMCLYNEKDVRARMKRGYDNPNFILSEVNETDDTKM
HSV replic up: increases HSV replication in cells | HSV replication augmentation in cells, fold increase | maximum fold increase | 0.005% of 220,000 active | AID 1956; in the data active = maximum fold increase above about 1.5; inconclusive = no clear call, values can overlap the other calls; tested in PC3 cells
ROMK retest: confirmation of human ROMK potassium channel modulators | shares compounds with ROMK primary | ROMK thallium flux, fluorescence ratio; active compounds read low | normalized thallium flux (F/F0 slope) at 10 µM | 54% of 3,000 active;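 active = Flux at 10 µM at least 3 SD below or above vehicle control mean in one or both replicates; inconclusive = no clear call, values can overlap the other calls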
Large screens that a line does not name were inactive (follow-up assays come after a bar, where shown).

Cc1ccc(Cn2c(=N)n(CC(=O)c3ccccc3)c3ccccc32)cc1	ROMK primary -5.15 (no result: INS promoter inh) | ROMK retest 0.0516
CN1C(C(=O)c2ccccc2)=C(N)c2ccccc2S1(=O)=O	ROMK primary 3 (no result: INS promoter inh) | ROMK retest 0.066
O=C(CCNS(=O)(=O)c1ccc(Br)s1)NC1CCCC1	none (no result: INS promoter inh, ROMK primary)
CCc1cc(OCCCCNCc2ccccc2)ccc1Cl	ROMK primary -3.6 | ROMK retest 0.054
CC(C)=C1C2CCC1C1C(=O)N(c3nc(-c4ccccc4)c(C)s3)C(=O)C21 (stereo unspecified)	none (no result: INS promoter inh, ROMK primary)
CCC1SC2=NC(C)=C(C(=O)OCCOC)C(/C=C/c3ccccc3OC)N2C1=O (stereo unspecified)	none (no result: ROMK primary) | ROMK retest 0.0587
CCCNC(=O)c1cc(-c2ccc(Br)cc2)on1	none (no result: INS promoter inh, ROMK primary, HSV replic up) | ROMK retest inactive
O=C(O)c1cccc(CSc2n[nH]c(-c3ccc(Cl)cc3Cl)n2)c1	none
O=C(CSCc1ccccc1)NNC(=S)Nc1cccc(Cl)c1Cl	HSV replic up inconclusive (no result: ROMK primary) | ROMK retest inactive
COc1ccc(Nc2nnc(SCc3cc([N+](=O)[O-])cc4c3OCOC4)s2)cc1	none
Cc1cccc(-c2nc(CS(=O)CC(=O)NCCCSC3CCCCC3)c(C)o2)c1 (stereo unspecified)	ROMK primary -4 (no result: INS promoter inh) | ROMK retest 0.059
CCCCn1cnc2c(c(-c3ccccc3)c(-c3ccccc3)n2Cc2ccco2)c1=N	none (no result: MT stabilizer, INS promoter inh, ROMK primary) | ROMK retest 0.03
CC(C)c1cc(C(F)(F)F)n2nc(C(=O)Nc3ccc(-n4cnnn4)cc3)cc2n1	none (no result: MT stabilizer, INS promoter inh, ROMK primary)
CCOCCCNC(=O)c1ccc2c(c1)N=C(CC)c1cc(Br)ccc1S2	b-catenin transl 52, ROMK primary 4.1 | ROMK retest inactive
COc1ccc(NS(=O)(=O)c2cc(NC(=O)C3CCCO3)ccc2N2CCCC2)cc1 (stereo unspecified)	none (no result: INS promoter inh)
CCc1cc2c(NCc3ccco3)ncnc2s1	ROMK primary -3.9 | ROMK retest inactive
Cc1cc(C)n2nc(/C(C#N)=C/c3ccccn3)c(C#N)c2n1	ROMK primary -2.4 | ROMK retest 0.044
CC(C)(C)C(=O)Cn1c(=N)n(Cc2ccccc2)c2ccccc21	none (no result: INS promoter inh, ROMK primary) | ROMK retest 0.0472
Cc1ccc(N2C(=O)[C@@H]3C(c4cccnc4)=NO[C@@H]3C2=O)cc1	none (no result: MT stabilizer, INS promoter inh, ROMK primary) | ROMK retest inactive
Cc1ccc(C2(CCNCc3ccc(N(C)C)cc3)CCOC(C(C)C)C2)cc1 (stereo unspecified)	none (no result: INS promoter inh)
O=C(CCC1N=C2c3ccccc3N=C(SCc3ccc(Cl)cc3)N2C1=O)NCc1ccco1 (stereo unspecified)	ROMK primary -4.1 | ROMK retest 0.061
O=C(Cn1cncn1)N/N=C/c1ccccc1O	none (no result: MT stabilizer, INS promoter inh)
CC(=O)OCC(=O)NCC(=O)c1c[nH]c2ccccc12	none
Cc1c(NC(=O)/C(C#N)=C/c2ccc(-c3ccccc3Cl)o2)c(=O)n(-c2ccccc2)n1C	none (no result: INS promoter inh, ROMK primary, HSV replic up) | ROMK retest 0.056
O=C(c1cccc(S(=O)(=O)Nc2ccccc2F)c1)N1CCN(c2ccccc2F)CC1	none (no result: INS promoter inh)
NNC(=O)/C=C/c1ccc(Cl)cc1Cl	ROMK primary 2.3 | ROMK retest inactive
Cc1cc(N2CCOCC2)ccc1/C=C\[N+](=O)[O-]	ROMK primary -4.48 (no result: b-catenin transl) | ROMK retest 0.0505
Cc1ccc(S(=O)(=O)N2CCCN(S(=O)(=O)c3ccc4c(c3)OCCO4)CC2)cc1	ROMK primary -3.8 (no result: INS promoter inh) | ROMK retest inconclusive
Cc1cccc(N2C(=O)CCC2=O)n1	none
Clc1cc(Br)ccc1OCCCNCc1ccccc1	ROMK primary -4.3 | ROMK retest 0.059
COc1ccc(-c2cc(CNS(=O)(=O)c3ccc(F)cc3)on2)cc1	none (no result: INS promoter inh)
CC(C)CNC(=S)NC(=O)c1ccc(Cl)cc1Cl	none (no result: INS promoter inh, ROMK primary)
O=C1CC(c2ccco2)CC2=C1C1c3ccccc3C(=O)N1c1ccccc1N2 (stereo unspecified)	ROMK primary 6.9 (no result: b-catenin transl) | ROMK retest 0.098
O=[N+]([O-])c1cc(C(F)(F)F)ccc1NC1CCN(Cc2ccccc2)CC1	none (no result: MT stabilizer, INS promoter inh)
CCOC(=O)C1C(=O)NC(c2ccccc2)=NC1c1ccc(F)cc1 (stereo unspecified)	none (no result: b-catenin transl, ROMK primary)
N=c1c2c(-c3ccccc3)c(-c3ccccc3)n(Cc3ccccc3)c2ncn1CCCn1ccnc1	ROMK primary -4.4 (no result: INS promoter inh) | ROMK retest 0.05
CC(C)(CN1CCN(Cc2ccccc2)CC1)NS(=O)(=O)c1ccccc1	none (no result: MT stabilizer, INS promoter inh, ROMK primary)
CC1CCN(C(=O)c2ccc(S(=O)(=O)N(C)C)cc2)C(C)C1 (stereo unspecified)	ROMK primary 2.99 (no result: b-catenin transl) | ROMK retest inactive

Source: PubChem
